Twelve compounds from ChEMBL document CHEMBL2046278, “Development and evaluation of multifunctional agents for potential treatment of Alzheimer's disease: application to a pyrimidine-2,4-diamine template” (Bioorg Med Chem Lett, 2012) can be followed below.

The structures appear in SMILES notation. The source made the active and inactive calls. The calls are words filed in the database; no cut-off is given here. Peptide text beside a SMILES is read from it. * marks the point of attachment. Cbz = O=C(OCc1ccccc1)*

One data set has as its target Cholinesterase (Equus caballus, UniProt P81908). The data set is described as follows: Inhibition of equine BuChE using butyrylthiocholine iodide as substrate after 5 mins by DTNB method.
The next data set has as its target Acetylcholinesterase (Homo sapiens, UniProt P22303). Briefly: Inhibition of human AChE using acetylthiocholine iodide as substrate after 5 mins by DTNB method.
A short description of data set [1]: Selectivity ratio of IC50 for human AChE to IC50 for equine BuChE.
The target of data set [2] is T1, Beta-secretase 1 (Homo sapiens, UniProt P56817). The data set is described as follows: Inhibition of BACE1.
T1 sequence (P56817 whole entry): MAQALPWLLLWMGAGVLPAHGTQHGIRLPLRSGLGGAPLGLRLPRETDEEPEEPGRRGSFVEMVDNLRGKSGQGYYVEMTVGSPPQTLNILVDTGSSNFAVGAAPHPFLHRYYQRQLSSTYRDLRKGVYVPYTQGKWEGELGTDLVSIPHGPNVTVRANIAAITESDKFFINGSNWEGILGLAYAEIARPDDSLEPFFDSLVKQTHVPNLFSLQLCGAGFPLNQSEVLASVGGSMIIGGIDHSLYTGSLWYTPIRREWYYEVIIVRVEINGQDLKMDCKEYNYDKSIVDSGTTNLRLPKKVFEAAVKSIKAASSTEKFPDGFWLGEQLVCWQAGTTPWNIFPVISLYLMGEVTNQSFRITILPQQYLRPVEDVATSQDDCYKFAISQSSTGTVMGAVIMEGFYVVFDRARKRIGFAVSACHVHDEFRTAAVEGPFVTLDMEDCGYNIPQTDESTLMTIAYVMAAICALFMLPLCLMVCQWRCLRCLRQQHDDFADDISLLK
Data set [3] can be described thus: Inhibition of self-induced amyloid beta (1 to 40) aggregation at 100 uM after 24 hrs by thioflavin T-based fluorescence analysis. An outline of the steps: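 Aβ1-40 peptide aggregating on its own, without hAChE, with test compound at 100 μM. Aggregation read by thioflavin T fluorescence and expressed as % inhibition. Reported as the mean of two separate experiments (n = 4), with deviation from the mean under 10% of the mean value.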

Data set [4] deals with T1, Beta-secretase 1. Briefly: Inhibition of BACE1 at 10 uM.
Data set [5] is described as follows: Induction of disassembly of preformed amyloid beta (1 to 40) fibrils assessed as disaggregated fibrils at 10 uM after 3 days by transmission electron microscopic analysis. An outline of the steps:
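Aβ1-40 fibrils were preformed over a three-day pre-fibrillization period. Compound was then incubated with the fibrils at 10 μM, and fibril morphology and disassembly were examined by transmission electron microscopy.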

Data set [6] in a line: Inhibition of amyloid beta (1 to 40) fibril formation at 10 uM coincubated with amyloid beta (1 to 40) peptide after 72 hrs by transmission electron microscopic analysis.
The nature of data set [7]: Cytotoxicity against human SH-SY5Y cells assessed as cell viability at 40 uM after 24 hrs by MTT assay. It is filed as cell-based. The following applies: read-out: Activity.

Sequence of Cholinesterase (P81908 whole entry): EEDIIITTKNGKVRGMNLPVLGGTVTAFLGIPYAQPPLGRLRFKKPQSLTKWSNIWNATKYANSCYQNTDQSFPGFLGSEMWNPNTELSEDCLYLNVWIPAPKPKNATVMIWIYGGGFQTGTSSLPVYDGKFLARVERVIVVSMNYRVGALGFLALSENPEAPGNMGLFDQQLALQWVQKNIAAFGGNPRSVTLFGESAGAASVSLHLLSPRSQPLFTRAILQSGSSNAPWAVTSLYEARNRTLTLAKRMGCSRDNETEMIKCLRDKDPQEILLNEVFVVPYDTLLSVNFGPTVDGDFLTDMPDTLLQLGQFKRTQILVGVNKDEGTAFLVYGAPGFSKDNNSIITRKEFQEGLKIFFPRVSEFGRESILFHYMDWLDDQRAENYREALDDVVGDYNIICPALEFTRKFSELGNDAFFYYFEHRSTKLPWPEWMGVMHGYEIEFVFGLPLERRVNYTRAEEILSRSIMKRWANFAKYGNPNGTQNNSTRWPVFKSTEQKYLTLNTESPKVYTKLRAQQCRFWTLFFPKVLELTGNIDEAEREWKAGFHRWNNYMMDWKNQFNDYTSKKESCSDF
Sequence of Acetylcholinesterase (P22303 whole entry): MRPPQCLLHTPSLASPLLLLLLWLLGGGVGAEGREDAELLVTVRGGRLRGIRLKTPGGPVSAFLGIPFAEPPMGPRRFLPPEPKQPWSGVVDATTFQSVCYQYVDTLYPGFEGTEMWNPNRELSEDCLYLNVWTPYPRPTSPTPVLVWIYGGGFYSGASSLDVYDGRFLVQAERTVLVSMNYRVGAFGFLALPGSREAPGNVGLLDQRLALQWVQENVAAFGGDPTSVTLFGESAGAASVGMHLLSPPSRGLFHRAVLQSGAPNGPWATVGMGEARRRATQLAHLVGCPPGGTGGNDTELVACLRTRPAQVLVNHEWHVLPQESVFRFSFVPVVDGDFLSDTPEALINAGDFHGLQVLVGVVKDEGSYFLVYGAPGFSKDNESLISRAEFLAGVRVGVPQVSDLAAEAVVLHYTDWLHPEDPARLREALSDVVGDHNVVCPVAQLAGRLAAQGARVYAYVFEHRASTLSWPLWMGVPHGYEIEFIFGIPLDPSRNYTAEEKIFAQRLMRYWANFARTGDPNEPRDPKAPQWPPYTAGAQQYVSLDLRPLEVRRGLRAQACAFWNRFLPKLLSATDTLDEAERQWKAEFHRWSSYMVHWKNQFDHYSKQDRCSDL

For orientation: IC50 means the concentration that inhibits the measured activity by half. In general, inhibition refers to the drop in the measured response relative to a control, in per cent. Consider `Clc1ccccc1CNc1ccnc(NC2CCN(Cc3ccccc3)CC2)n1`, for which the IC50 at Cholinesterase stood at 2.4 µM; against Acetylcholinesterase, 7.7 µM; on Beta-secretase 1 [2], 1.7 µM. Further, in data set [1], the Ratio IC50 turned out to be 3.2. Also, the inhibition in data set [3] is 42.2%.
On the same counts, the results for `Fc1ccc(CNc2ccnc(NC3CCN(Cc4ccccc4)CC3)n2)cc1` are 2.2 µM, 7.7 µM, 0.7 µM, 3.5 and 29.8%.
For `COc1cc(CNc2ccnc(NC3CCN(Cc4ccccc4)CC3)n2)cc(OC)c1OC`, the 50% inhibitory concentration (IC50) against Cholinesterase was 7.7 µM; against Acetylcholinesterase, 10.3 µM; at Beta-secretase 1 [2], 8.9 µM. Further, in data set [1], the Ratio IC50 amounted to 1.3. Moreover, the inhibition result in data set [3] was “inactive”.
In the case of `Brc1ccc(CNc2ccnc(NC3CCN(Cc4ccccc4)CC3)n2)cc1`, the IC50 turned out to be 4.1 µM against Cholinesterase and 9.9 µM at Acetylcholinesterase. The inhibition on Beta-secretase 1 [4] came out at 33%; in [3], 48.4%. Also, the inhibition result in data set [5] and in data set [6] was “Active” in each case. Besides, the Ratio IC50 in data set [1] came out at 2.4.
`Clc1cccc(CNc2ccnc(NC3CCN(Cc4ccccc4)CC3)n2)c1`: the IC50 against Cholinesterase amounted to 2.5 µM; at Acetylcholinesterase it was 7.7 µM; against Beta-secretase 1 [2], 0.6 µM. Also, the Ratio IC50 in data set [1] stood at 3.1. For the same compound, the inhibition in data set [3] worked out at 39.9%.
`CC(C)C[C@@H](C=O)NC(=O)[C@H](CC(C)C)NC(=O)[C@@H](NC(=O)OCc1ccccc1)C(C)C` (Cbz-Val-Leu-Leu-aldehyde) yielded an IC50 at Beta-secretase 1 [2] of 14 µM.
For `COc1ccc(CNc2ccnc(NC3CCN(Cc4ccccc4)CC3)n2)cc1OC`, the IC50 on Cholinesterase was determined as 11.4 µM; against Acetylcholinesterase, 9.9 µM. For the same compound, the viability at 24 h, 40 µM in data set [7] worked out at 81%. Besides, the inhibition at Beta-secretase 1 [4] came out at 34%; in data set [3] it was 17.4%. The Ratio IC50 in data set [1] stood at 0.9.
In the case of `Cc1ccc(CNc2ccnc(NC3CCN(Cc4ccccc4)CC3)n2)cc1`, the IC50 against Cholinesterase came to 2.5 µM; on Acetylcholinesterase, 12.9 µM; on Beta-secretase 1 [2] it was 11.1 µM. Moreover, the Ratio IC50 in data set [1] was 5.2. This compound displayed an inhibition in [3] of 21.9%.
Consider `COc1ccc2c3c1O[C@H]1C[C@@H](O)C=C[C@@]31CCN(C)C2`, for which, in data set [6], the inhibition result was “Active”. This compound had an inhibition in [3] of 48%.
Regarding `Clc1ccc(CNc2ccnc(NC3CCN(Cc4ccccc4)CC3)n2)cc1`, the results for the half-maximal inhibitory concentration (IC50) against Cholinesterase, on Acetylcholinesterase and on Beta-secretase 1 [2] were 2.8 µM, 8.8 µM and 3.2 µM, respectively. Also, the inhibition entry in data set [5] and in data set [6] was “Active” in each case. Also, in data set [1], the Ratio IC50 was 3.1. The same compound registered an inhibition in [3] of 42.6%.
As for `COc1ccc(CNc2ccnc(NC3CCN(Cc4ccccc4)CC3)n2)cc1`, the IC50 stood at 4.9 µM against Cholinesterase, 9.4 µM at Acetylcholinesterase and 0.6 µM at Beta-secretase 1 [2]. In data set [1], the Ratio IC50 was 1.9. In [3], this compound displayed an inhibition of 18.2%.
On the same counts, the results for `c1ccc(CN2CCC(Nc3nccc(NCc4ccc5c(c4)OCO5)n3)CC2)cc1` are 3.9 µM, 12.6 µM, 1.4 µM, 3.2 and 18.6%.
